# In paper PMC3601665 (Molecular pharmaceutics, 2012):
# Legend:
# [1] = system: cell growth; details: cited from earlier work
# [2] = system: DU145 cells; assay: Cytotoxicity assay; assay type: cell-based; details: read-out: IC50 (Mean ± SE); DU145, PSMA negative, 72 h, n=6
# In short: (§1)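 DU145 and LNCaP were grown in RPMI-1640 and PC3 in F-12K, all with 10 % FBS. Cells were seeded at 5,000 per well. After 12 h, test compound (free or micelle-loaded) in PBS was added at 0, 0.1, 1, 5, 10, 50 or 100 μM. PBS and TCA served as negative and positive controls. After 72 h, 55-μM resazurin solution was added for 4 h at 37 °C, then resorufin fluorescence was read (ex 560/em 590 nm). IC50 was taken as the midpoint between controls on each plate.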
# [3] = system: PC3 cells; assay: Cytotoxicity assay; assay type: cell-based; details: read-out: IC50 (Mean ± SE); PC3, PSMA negative, 72 h, n=6
# In short: as §1
# [4] = system: LNCaP cells; assay: Cytotoxicity assay; assay type: cell-based; details: for selective cytotoxicity: LNCaP versus DU145 and PC3; for IC50: read-out: IC50 (Mean ± SE), LNCaP, PSMA positive, PTEN-deficient, 72 h, n=6
# In short: as §1
# [5] = system: pAkt (Ser-473) in LNCaP cells; assay: Western blot assay of Akt phosphorylation; assay type: cell-based; details: 2-μM drug, 100-ng/mL EGF, 30 min, serum-starved LNCaP
# In short: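 Cells were lysed in buffer with protease inhibitors, and protein was quantified by BCA. Equal protein amounts were run on 10 % SDS-PAGE and transferred to nitrocellulose. Blots were probed for phospho-Akt (Ser-473) and total Akt, followed by HRP-conjugated secondary antibodies and chemiluminescent detection.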
SMILES,concentration at which cell growth is significantly inhibited [1],IC50 [2] [µM],IC50 [3] [µM],selective cytotoxicity [4],IC50 [4] [µM],phosphorylation of Akt (Ser473) [5]
CC1(C)C(=CC=C2CCCC(C=CC3=[N+](CCCCS(=O)(=O)[O-])c4ccc5ccccc5c4C3(C)C)=C2Cl)N(CCCCS(=O)(=O)[O-])c2ccc3ccccc3c21.[Na+] [IR-820],greater than 5 μM,–,–,–,–,–
Cc1cc(C(C)Nc2ccccc2)c2nc(N3CCOCC3)cc(=O)n2c1 (centres unmarked) [TGX-221],–,35.6 ± 0.12,18.2 ± 0.85,selective cytotoxicity to LNCaP cells,3.98 ± 0.18,inhibited phosphorylation of Akt
Cc1cc(C(C)N(CCO)c2ccccc2)c2nc(N3CCOCC3)cc(=O)n2c1 (centres unmarked) [BL05],–,32.4 ± 0.67,23.4 ± 0.74,selective cytotoxicity to LNCaP cells,4.04 ± 0.11,inhibited phosphorylation of Akt
